KCC2 mod: KCC2 cotransporter modulators, thallium flux, primary screen, cell-based, HEK293 KCC2, FluoZin-2 fluorescence, MLSMR | Solute carrier family 12 member 5 (Homo sapiens), Q9H2X9 | KCC2 cells, thallium flux FluoZin-2 fluorescence | B-score of Tl+ flux slope (higher = more flux/activation; lower = inhibition) at 10 µM | 190,000 tested, 2.2% active | AID 1456, 2008;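 active means thallium flux slope and its plate-corrected score both differing from the plate sample mean at a set confidence after two filtering rounds, in either direction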;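 further: slope of fluorescence scaled to starting intensity during 10 to 20 s after thallium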
KCNK9 block: KCNK9 potassium channel inhibitors, primary screen, HEK293 cells, thallium flux; 310,000 tested, 1.2% active; B-score at 10 µM; FluxOR thallium flux fluorescence; hits give low values;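 active means ratio B-score over 3 SD below the library mean, with starting fluorescence within 5 SD of its mean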;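 further: negative B-score means less thallium flux so channel inhibition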
KCNK3 block: human KCNK3 channel inhibitors, primary screen, CHO cells, FluxOR thallium flux, B-score; Potassium channel subfamily K member 3 (Homo sapiens), O14649; FluxOR fluorescence; hits give low values; B-score at 10 µM; 340,000 tested, 0.84% active;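 active means B-score under library mean minus 4 SD, starting fluorescence ratio at most library mean plus 5 SD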;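 further: more negative B-score means stronger inhibition of thallium flux through KCNK3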
hERG rescue: hERG rescue from dofetilide block, primary screen, cell-based, CHO-hERG, FluxOR thallium flux, dofetilide IC70. AID 1511, 2009. dofetilide IC70 present. 310,000 tested, 0.51% active. activation (rescue from dofetilide block), less the hit threshold, % at 10 µM;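 active means activation above the mean of controls blocked by dofetilide plus 5 SD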;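 further: thallium influx through hERG after potassium depolarization seen as dye fluorescence rise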
KCNQ1 block: inhibitors of human KCNQ1 channel, primary screen, cell-based, thallium flux, high-throughput; CHO-K1 KCNQ1, FluxOR thallium flux fluorescence; hits give high values; B-score at 10 µM; 310,000 tested, 1.3% active; AID 2642, 2010;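 active means compounds whose thallium flux B-score, printed positive for inhibition, exceeds three library SD while starting fluorescence stays within three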;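 further: channel opened by potassium depolarization with thallium stimulus after 20 min compound exposure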
KCNQ1 pot: potentiators or activators of KCNQ1 channel, primary screen, cell-based, thallium flux, high-throughput; 310,000 tested, 0.35% active; Potassium voltage-gated channel subfamily KQT member 1 (Homo sapiens), P51787; CHO-K1 KCNQ1, thallium flux FluxOR fluorescence; hits give high values; B-score at 10 µM;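 active means fluorescence ratio B-score, a plate-corrected score, at least three library SD, with initial intensity B-score within 5 SD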
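Material: CHO-K1 cells stably expressing KCNQ1. Medium: assay buffer for compound exposure, DMSO matched across wells. Reagent: K+/Tl+ depolarizing stimulus. Compound dosing: single-concentration screen. Times: 37 °C overnight plating, 90-min dark dye load, 20-min compound pretreatment. Technique: FluxOR Tl+ flux fluorescence.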
KCNQ1 block val: KCNQ1 potassium channel inhibitors, confirmation, cell-based, Tl flux, duplicate | 1,600 tested, 93% active | inhibition, % at 10 µM | shares compounds with KCNQ1 block | AID 588353, 2011 | KCNQ1 cell line, FluxOR thallium flux fluorescence;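 active means primary screen active, with duplicate mean exceeding buffer control mean plus 3 SD of buffer wells, cut at about 28% in these data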;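 further: 0% = buffer control ratio and 100% = XE991 inhibitor control ratio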
CHO KCNQ1 ctr: thallium flux effects in parental CHO cells, counter-screen for KCNQ1 inhibitor project, cell-based, Tl flux. shares compounds with KCNQ1 block. parental CHO-K1, FluxOR thallium flux fluorescence ratio; hits give low values; zero means no signal rise above baseline. fluorescence ratio (Tl flux) at 10 µM. 1,600 tested, 21% active. AID 588366, 2011;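 active means mean of duplicate thallium-flux fluorescence ratios in parental host cells more than 5 SD below the buffer control mean, cut at about 0.38 in these data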;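 further: ratio is peak minus minimum fluorescence divided by baseline fluorescence; actives read low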
KCNQ1 APC inh: KCNQ1 channel inhibitors, confirmation, orthogonal assay, cell-based, automated electrophysiology | calls only at 10 µM | shares compounds with KCNQ1 block | 490 tested, 20% active | KCNQ1-CHO cells, automated patch clamp current;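 active means KCNQ1 current drop exceeding 3 SD of negative control wells, seen in both duplicate runs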;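 further: steady state current during a 2 s step from -80 to +40 mV; negative values mean current inhibition and positive values mean potentiation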
KCNQ2 spec: KCNQ2 channel inhibition, selectivity assay for KCNQ1 inhibitor project, cell-based; 1,600 tested, 71% active; shares compounds with KCNQ1 block; AID 651746, 2012; KCNQ2 cells, FluxOR thallium flux fluorescence; inhibition, % at 10 µM;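 active means mean percent inhibition of the KCNQ2 thallium signal more than 5 SD above the buffer-only control wells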;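 further: KCNQ2 expressed in CHO cells; 0% = buffer control wells and 100% = XE-991 inhibitor control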
KCNQ1-KCNE1 inh: KCNQ1/KCNE1 channel inhibition, selectivity assay for KCNQ1 inhibitor project, CHO-K1 cells, thallium flux, FluxOR; shares compounds with KCNQ1 block; 1,600 tested, 77% active; inhibition, % at 10 µM; FluxOR thallium flux fluorescence; AID 652147, 2013;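 active means mean percent inhibition of duplicate wells above the buffer-only control mean plus 3 SD of those controls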;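 further: 0% = buffer only wells and 100% = XE-991 inhibitor control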
Target sequence (P51787 whole entry, looked up): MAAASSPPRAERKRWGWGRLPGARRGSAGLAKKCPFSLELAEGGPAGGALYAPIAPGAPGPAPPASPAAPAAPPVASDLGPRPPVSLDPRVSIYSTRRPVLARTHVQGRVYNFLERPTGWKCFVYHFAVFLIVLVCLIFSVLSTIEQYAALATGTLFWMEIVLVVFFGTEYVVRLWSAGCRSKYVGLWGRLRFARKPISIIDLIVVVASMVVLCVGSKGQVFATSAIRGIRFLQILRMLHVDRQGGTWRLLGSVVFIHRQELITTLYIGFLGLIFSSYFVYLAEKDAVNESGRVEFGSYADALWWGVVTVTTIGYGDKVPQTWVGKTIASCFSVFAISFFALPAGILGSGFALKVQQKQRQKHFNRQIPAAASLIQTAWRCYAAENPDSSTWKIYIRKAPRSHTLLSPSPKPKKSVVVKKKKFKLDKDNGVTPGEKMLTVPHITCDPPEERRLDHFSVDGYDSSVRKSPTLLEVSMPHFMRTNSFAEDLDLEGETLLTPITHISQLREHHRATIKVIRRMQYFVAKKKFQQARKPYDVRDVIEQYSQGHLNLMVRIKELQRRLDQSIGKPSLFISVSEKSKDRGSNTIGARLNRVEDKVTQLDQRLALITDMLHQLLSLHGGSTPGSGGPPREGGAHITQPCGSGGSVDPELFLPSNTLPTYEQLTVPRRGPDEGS
KCNK3 confirm: retest of human KCNK3 channel inhibitors, confirmation, CHO cells, FluxOR thallium flux, triplicate. 2,400 tested, 99% active. FluxOR fluorescence; 0% buffer, 100% carvedilol maximal block. shares compounds with KCNK3 block. ratio percent of control, % at 10 µM;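 active means ratio percent of control, averaged over triplicates, above buffer control mean plus 5 SD, cut at about 64% in these data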;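 further: ratio is the fluorescence rise from min to max over baseline after thallium stimulus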
KCNK3 noninduced: thallium flux inhibition in non-induced cells, primary screen, counter-screen for KCNK3 inhibitor project, cell-based, non-induced KCNK3 line, FluxOR thallium, triplicate; 2,400 tested, 40% active; shares compounds with KCNK3 block; non-induced KCNK3 parental cells; hits give low values; AID 651747, 2012; thallium flux ratio (lower = more inhibition) at 10 µM;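 active means thallium flux ratio, averaged over three wells, more than 5 SD below the buffer control mean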;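 further: host cells are CHO cells without KCNK3 induction; ratio is peak minus trough fluorescence over baseline then normalized to buffer controls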
* marks the source's active call; other numbers are inactive results; i = inactive; x = no result given; + = active, no number. This is a sample that favours compounds with a hit; in the whole collection about 4.1% have one here.

SMILES	KCC2 mod	KCNK9 block	KCNK3 block	hERG rescue	KCNQ1 block	KCNQ1 pot	KCNQ1 block val	CHO KCNQ1 ctr	KCNQ2 spec	KCNQ1-KCNE1 inh	KCNK3 confirm	KCNK3 noninduced	others
Cc1cc(C)cc(NC(=O)Cn2nnc3ccccc3c2=O)c1	-0.117	i	i	-4.4	i	i	x	x	x	x	x	x
CCS(=O)(=O)c1ncc(Cl)c(C(=O)Nc2ccc(S(=O)(=O)N3CCC(C)CC3)cc2)n1	x	-7.02*	-8.81*	-24.9	6*	i	0.0	0.431	i	69.5%*	124.0*	0.118*
Cc1nc(N2CCN(c3ccccc3O)CC2)c2c(-c3ccccc3)csc2n1	x	i	-9.9*	-11.6	18*	i	54.5*	0.416	89.3%*	88.5%*	116.3*	0.111*
CCCN(CCC)S(=O)(=O)c1ccc2c(c1)CCCN2C(C)=O	-0.66	i	i	1.2	i	i	x	x	x	x	x	x
CCCCn1c(N)c(N(CC(C)C)C(=O)CSC(C)C(=O)Nc2cc(C)on2)c(=O)[nH]c1=O (stereo not given)	x	i	i	-14.8	i	i	x	x	x	x	x	x
CCOc1ccccc1N1CCN(c2ncnc3scc(-c4ccc(OC)cc4)c23)CC1	x	-6.82*	-9.37*	-34.5	8*	i	141.5*	0.351*	141.0%*	174.0%*	139.7*	0.114*
O=C(Nc1cccc(C(=O)Nc2cccc(Br)c2)c1)c1ccccc1	x	i	-11.9*	-6.3	13*	i	115.5*	0.501	110.7%*	151.0%*	118.0*	i	KCNQ1 APC inh=i
Clc1ccc(CSC2=NCCCN2)cc1Cl	0.0331	i	i	-6.1	i	i	x	x	x	x	x	x
Cc1cc(N2CCN(C)CC2)ccc1NC(=O)c1cccc(S(=O)(=O)N2CCc3ccccc3C2)c1	0.456	i	i	-8.1	7*	i	0.0	0.553	66.0%*	i	x	x
Cc1ccc(-n2nnnc2SCC(=O)NC2CC2)cc1C	x	i	i	-7.2	i	i	x	x	x	x	x	x
CCCC(NC(=O)c1ccc(Br)o1)c1nc2ccccc2[nH]1 (stereo not given)	x	x	i	x	x	x	x	x	x	x	x	x
CCOc1ccc(NC(=O)COc2ccc(C(=O)NCc3cccc(OC)c3)cc2OC)cc1	x	x	i	x	x	x	x	x	x	x	x	x
Cc1ccc2c(c1)N(S(=O)(=O)c1cc(-c3onc(C)c3C)ccc1C)CCO2	x	-7.54*	-10.9*	-9.9	7*	i	77.0*	0.351*	106.3%*	93.0%*	106.3*	i
COc1ccc(C(=O)Oc2cc(/C=N/NS(=O)(=O)c3ccccc3)ccc2OC)cc1	-0.208	i	i	-4.3	i	i	x	x	x	x	x	x
CCCN(C(=O)CCOc1ccc(C(C)(C)C)cc1)c1c(N)n(Cc2ccccc2)c(=O)[nH]c1=O	x	i	i	-14.6	i	i	x	x	x	x	x	x
O=[N+]([O-])c1c(Nc2ccccc2O)cc(Cl)c2nonc12	x	i	-12.2*	-34.6	21*	i	183.5*	0.2*	151.3%*	+	154.3*	0.0763*
Cc1ccccc1OCCC(=O)OCC(=O)NC1CC1	x	i	i	-5.5	i	i	x	x	x	x	x	x
Oc1ccccc1N1CCN(c2ncnc3scc(-c4ccc(F)cc4)c23)CC1	x	i	-9.56*	-9.7	9*	i	121.0*	0.372*	63.3%*	151.0%*	115.0*	0.123*
O=C(Nc1ccc(Cl)c(Cl)c1)c1ccc(Cn2cc(Cl)cn2)cc1	-0.0698	i	-11.7*	-6.8	8*	i	111.5*	0.429	105.3%*	111.5%*	109.3*	i	KCNQ1 APC inh=i
COc1ccc(N2CCN(C(=O)C3CCN(S(=O)(=O)c4ccc5c(c4)oc(=O)n5C)CC3)CC2)cc1	x	i	i	-2.9	i	i	x	x	x	x	x	x
COc1ccc(N2CC(C(=O)N3CCN(C(=O)c4ccco4)CC3)CC2=O)cc1 (stereo not given)	x	i	i	-1.4	i	i	x	x	x	x	x	x
Cc1ccc(-n2cccc2/C=C2\C(=N)N3N=C(c4ccco4)SC3=NC2=O)cc1	3.89	i	i	-4.8	i	i	x	x	x	x	x	x
